Measured values published in ChEMBL document CHEMBL3232820, “Improved total synthesis and biological evaluation of potent apratoxin S4 based anticancer agents with differential stability and further enhanced activity” (J Med Chem, 2014).
Activity calls are given as the source filed them. The rule behind the calls is not given here.

Tests used:
[1] = Half life in phosphate buffer at 25 ug/ml at pH 4.88 by HPLC-MS analysis; type: physicochemical
Summary of the method: (§1)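 Compound (10 μL of 25 μg/mL) spiked into 100 μL of 100 mM phosphate buffer, pH 4.88 or pH 7.4, incubated 0.25 min to 24 h; ethyl acetate extraction with harmine internal standard; HPLC-MS (MRM); remaining amount from calibration curve.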

HCT-116 [2] = experiment: Antiproliferative activity against human HCT116 cells after 48 hrs by MTT assay; type: functional, cell-based; conditions: HCT-116, 48 h
Liver [3] = experiment: Metabolic stability in CD1 mouse liver microsomes assessed as compound remaining at 1 uM after 60 mins by HPLC-MS analysis in presence of NADPH; type: ADME; conditions: 1 h
Summary of the method: (§2)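 Pooled female CD1 mouse liver microsomes, 0.5 mg/mL protein final, in 100 mM phosphate pH 7.4 at 37 °C; compound 1 μM final, with or without NADPH-regenerating system; 3 min to 2 h; quenched with ethyl acetate, harmine internal standard; HPLC-MS (MRM); % remaining versus t0 peak-area ratio; triplicate.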

Liver [4] = experiment: Metabolic stability in CD1 mouse liver microsomes assessed as compound remaining at 1 uM after 15 mins by HPLC-MS analysis; type: ADME; conditions: 0.25 h; summary of the method: as §2
Liver [5] = experiment: Metabolic stability in CD1 mouse liver microsomes assessed as compound remaining at 1 uM after 3 mins by HPLC-MS analysis in presence of NADPH; type: ADME; conditions: 0.05 h; summary of the method: as §2
[6] = molecular target: T1, Vascular endothelial growth factor A, long form (Homo sapiens, UniProt P15692); experiment: Inhibition of VEGF-A production in human HCT116 cells after 12 hrs by alphaLISA assay; type: cell-based, HCT-116
T1 sequence (P15692 whole entry): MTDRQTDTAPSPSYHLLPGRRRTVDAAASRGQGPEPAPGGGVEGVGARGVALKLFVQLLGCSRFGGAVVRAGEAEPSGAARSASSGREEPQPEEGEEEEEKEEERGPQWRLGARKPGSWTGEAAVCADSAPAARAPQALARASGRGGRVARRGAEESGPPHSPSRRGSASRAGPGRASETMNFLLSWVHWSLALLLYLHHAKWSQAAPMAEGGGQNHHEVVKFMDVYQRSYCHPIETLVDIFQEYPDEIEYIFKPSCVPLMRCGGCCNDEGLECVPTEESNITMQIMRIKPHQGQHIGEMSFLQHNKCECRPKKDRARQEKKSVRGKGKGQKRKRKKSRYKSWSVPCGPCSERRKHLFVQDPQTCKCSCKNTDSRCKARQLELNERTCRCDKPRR

Liver [7] = experiment: Metabolic stability in CD1 mouse liver microsomes assessed as compound remaining at 1 uM after 5 mins by HPLC-MS analysis; type: ADME; summary of the method: as §2
[8] = Half life in CD1 mouse liver microsomes at 1 uM by HPLC-MS analysis in presence of NADPH; type: ADME
Plasma = experiment: Metabolic stability in mouse plasma at 25 ug/ml up to 24 hrs by HPLC-MS analysis; type: ADME, cell-free
Summary of the method: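 Compound (10 μL of 25 μg/mL) added to 100 μL mouse serum, incubated 0.25 min to 24 h; ethyl acetate plus harmine quench/extraction, dried, reconstituted in acetonitrile; HPLC-MS (MRM); remaining amount from calibration curve.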

Liver [9] = experiment: Metabolic stability in CD1 mouse liver microsomes assessed as compound remaining at 1 uM after 30 mins by HPLC-MS analysis in presence of NADPH; type: ADME; conditions: 0.5 h; summary of the method: as §2
HCT-116 [10] = experiment: Downregulation of human MET protein expression in HCT116 cells up to 10 uM after 24 hrs by Western blotting analysis; type: functional, cell-based
Summary of the method: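 HCT116 cells seeded 4×10^5/well, treated next day with a concentration series (solvent control 1% EtOH) for 24 h; whole-cell lysates, equal protein by BCA, 4–12% SDS-PAGE, PVDF transfer, anti-Met immunoblot with chemiluminescent detection.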

Liver [11] = experiment: Metabolic stability in CD1 mouse liver microsomes assessed as compound remaining at 1 uM after 120 mins by HPLC-MS analysis in presence of NADPH; type: ADME; conditions: 2 h; summary of the method: as §2
Liver [12] = experiment: Metabolic stability in CD1 mouse liver microsomes assessed as compound remaining at 1 uM after 60 mins by HPLC-MS analysis; type: ADME; conditions: 1 h; summary of the method: as §2
Liver [13] = experiment: Metabolic stability in CD1 mouse liver microsomes assessed as compound remaining at 1 uM after 120 mins by HPLC-MS analysis; type: ADME; conditions: 2 h; summary of the method: as §2
Liver [14] = experiment: Metabolic stability in CD1 mouse liver microsomes assessed as compound remaining at 1 uM after 30 mins by HPLC-MS analysis; type: ADME; conditions: 0.5 h; summary of the method: as §2
HCT-116 [15] = experiment: Metabolic stability in human HCT116 cells at 25 ug/ml up to 24 hrs by HPLC-MS analysis; type: ADME, cell-based; conditions: hct-116, 24 h
Summary of the method: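 HCT116 lysate diluted in 25 mM Tris-HCl pH 8.0 to 0.7 mg/mL protein, 100 μL; incubated with compound (10 μL of 25 μg/mL) 0.25 min to 24 h; ethyl acetate extraction with harmine; HPLC-MS (MRM); remaining amount from calibration curve.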

[16] = Half life in phosphate buffer at 25 ug/ml at pH 7.4 by HPLC-MS analysis; type: physicochemical; summary of the method: as §1
Liver [17] = experiment: Metabolic stability in CD1 mouse liver microsomes assessed as compound remaining at 1 uM after 15 mins by HPLC-MS analysis in presence of NADPH; type: ADME; conditions: 0.25 h; summary of the method: as §2
Liver [18] = experiment: Metabolic stability in CD1 mouse liver microsomes assessed as compound remaining at 1 uM after 5 mins by HPLC-MS analysis in presence of NADPH; type: ADME; summary of the method: as §2
Liver [19] = experiment: Metabolic stability in CD1 mouse liver microsomes assessed as compound remaining at 1 uM after 3 mins by HPLC-MS analysis; type: ADME; conditions: 0.05 h; summary of the method: as §2
HCT-116 [20] = experiment: Antitumor activity against human HCT116 cells xenografted in nu/nu mouse assessed as tumor growth inhibition at 0.1 mg/kg, ip for 16 days relative to control; type: functional; conditions: HCT-116, ip, 384 h, route intraperitoneal, read-out: TGI
Summary of the method: (§3)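 Female nu/nu mice, 3–5 weeks old; 1×10^6 HCT116 cells in saline injected sc in left rear flank; daily ip 0.1 or 0.25 mg/kg (2 or 5 μg/mouse) or DMSO vehicle, 16 days; n = 7 treated, 6 vehicle; caliper volumes daily (W²×L×0.5); tumours starting above 100 mm³ excluded.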

Mus musculus [21] = experiment: Toxicity in nu/nu mouse xenografted with human HCT116 cells assessed as abnormal behavior at 0.1 to 0.25 mg/kg, ip for 16 days; type: organism-based, HCT-116; parameters: dose 0.1-0.25 mg/kg, route intraperitoneal; conditions: in vivo, 384 h
HCT-116 [22] = experiment: Antitumor activity against human HCT116 cells xenografted in ip dosed nu/nu mouse assessed as tumor growth inhibition administered for 16 days; type: functional, organism-based; summary of the method: as §3
Mus musculus [23] = experiment: Toxicity in nu/nu mouse xenografted with human HCT116 cells assessed as body weight loss at 0.1 to 0.25 mg/kg, ip for 16 days; type: organism-based, HCT-116; parameters: dose 0.1-0.25 mg/kg, route intraperitoneal; conditions: in vivo, 384 h
HCT-116 [24] = experiment: Downregulation of VEGFR2 protein expression in human HCT116 cells xenografted in nu/nu mouse at 0.25 mg/kg, ip for 16 days by immunoblotting analysis; type: functional, organism-based; parameters: dose 0.25 mg/kg
Summary of the method: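 Xenograft tumours harvested at the end of the daily ip efficacy study in nu/nu mice bearing sc HCT116 tumours were analysed by immunoblotting with anti-VEGFR2 antibody.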

SMILES | half-life at 25 ug/ml [1] | IC50 (HCT-116 [2]) | Stability (Liver [3]) | Stability (Liver [4]) | Stability (Liver [5]) | IC50 [6] | Stability (Liver [7]) | half-life at 1 µM [8] | Stability (Plasma) | Stability (Liver [9]) | Activity (HCT-116 [10]) | Stability (Liver [11]) | Stability (Liver [12]) | Stability (Liver [13]) | Stability (Liver [14]) | Stability (HCT-116 [15]) | half-life at 25 ug/ml [16] | Stability (Liver [17]) | Stability (Liver [18]) | Stability (Liver [19]) | also measured
CC[C@H](C)[C@H]1C(=O)N2CCC[C@H]2C(=O)O[C@H](C(C)(C)C)C[C@@H](C)C[C@H](O)[C@H](C)C2=N[C@@H](CCC(=O)N[C@@H](Cc3ccc(OC)cc3)C(=O)N(C)[C@@H](C)C(=O)N1C)CS2 [APRATOXIN S4] | > 24 h | 1430 pM | 10% | 87.2% | 39.55% | 320 pM | 70.8% | < 5 min | Stable | 9.58% | Active | 6.02% | 87.1% | 55.25% | 73.85% | Stable | > 24 h | 10.07% | 32.2% | 87.05% | 
CC[C@H](C)[C@H]1C(=O)N2CCC[C@H]2C(=O)O[C@H](C(C)(C)C)C[C@@H](C)C[C@H](O)C(C)(C)C2=N[C@@H](CCC(=O)N[C@@H](Cc3ccc(OC)cc3)C(=O)N(C)[C@@H](C)C(=O)N1C)CS2 | > 24 h | 1990 pM | 3.55% | 63.45% | 37.2% | 470 pM | 77.45% | < 5 min | Stable | 4.83% | Active | 5.01% | 81.25% | 70.05% | 74.75% | Stable | > 24 h | 8.28% | 17.3% | 74.1% | inhibition in vivo at 0.1 mg/kg (HCT-116 [20]): 50%; Activity (Mus musculus [21]): Non-toxic; TGI (HCT-116 [22]): Dose-dependent effect; Activity (Mus musculus [23]): Non-toxic; Activity (HCT-116 [24]): Active
CC[C@H](C)[C@H]1C(=O)N2CCC[C@H]2C(=O)O[C@H](C(C)(C)C)C[C@@H](C)C[C@H](O)CC2=N[C@@H](CCC(=O)N[C@@H](Cc3ccc(OC)cc3)C(=O)N(C)[C@@H](C)C(=O)N1C)CS2 | > 24 h | 1250 pM | 5.41% | 76.55% | 54.95% | 300 pM | 60.5% | < 5 min | Stable | 6.1% | Active | 4.3% | 54.5% | 53.85% | 54.8% | Stable | > 24 h | 52.4% | 18.7% | 66.6% | 
CC[C@H](C)[C@H]1C(=O)N2CCC[C@H]2C(=O)O[C@H](C(C)(C)C)C[C@@H](C)C[C@H](O)[C@H](C)C2=N[C@H](CCC(=O)N[C@@H](Cc3ccc(OC)cc3)C(=O)N(C)[C@@H](C)C(=O)N1C)CS2 | > 24 h | 690 pM | 6.06% | 45.25% | 51.4% | 120 pM | 71.4% | < 5 min | Stable | 3.73% | Active | 5.63% | 48.45% | 56.25% | 56.05% | Stable | > 24 h | 3.55% | 17.8% | 83.1% | 
